Reference: paper PMC5463557 (Journal of medicinal chemistry, 2017)
Entries after “also recorded” stand apart in the source; their conditions may differ.

Assays:
human wild-type CFTR [1] = molecular target: T1, human wild-type CFTR (Homo sapiens, UniProt P13569); experiment: Fluorescence plate reader assay of CFTR function; assay type: cell-based; details: for CFTR activation activity (in words): plate reader assay, structure-activity discussion
Procedure, shortened: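 FRT cells stably coexpressing human wild-type CFTR and YFP-H148Q, grown near-confluent in 96-well plates. Washed with PBS, then 10 min in PBS with test compound plus 125 nM forskolin. YFP fluorescence read in single wells for 2 s baseline and 12 s after adding iodide solution (final 140 mM). Iodide influx rates give concentration–response curves; EC50 reported as mean ± SEM.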

human wild-type CFTR [2] = molecular target: T1, human wild-type CFTR; experiment: Short-circuit current measurement in CFTR-expressing FRT cells; assay type: cell-based; details: data not shown
[3] = In vitro hepatic microsomal metabolic stability; assay type: in vitro ADME, human; details: 60 min, hepatic microsomes, NADPH, 5 μM
[4] = tested on: loperamide-induced constipation in CD1 mice; experiment: Loperamide-induced mouse model of acute constipation; assay type: in vivo; details: oral, 1 h before loperamide, 3-h stool
Procedure, shortened: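 CD1 mice aged 8–10 weeks got test compound or vehicle orally 1 h before loperamide 0.3 mg/kg ip. Vehicle was saline with 5% DMSO and 10% Kolliphor HS 15. Mice kept in metabolic cages with free food and water; stool collected for 3 h. Total weight, pellet count and water content (wet vs dry weight) measured. Mean ± SEM; unpaired Student's t-test, P < 0.05.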

TMEM16A = molecular target: T2, TMEM16A (Homo sapiens, UniProt Q5XXA6); experiment: TMEM16A activity in FRT cells expressing YFP; assay type: cell-based; details: 10 μM
T2 sequence (Q5XXA6 1-986): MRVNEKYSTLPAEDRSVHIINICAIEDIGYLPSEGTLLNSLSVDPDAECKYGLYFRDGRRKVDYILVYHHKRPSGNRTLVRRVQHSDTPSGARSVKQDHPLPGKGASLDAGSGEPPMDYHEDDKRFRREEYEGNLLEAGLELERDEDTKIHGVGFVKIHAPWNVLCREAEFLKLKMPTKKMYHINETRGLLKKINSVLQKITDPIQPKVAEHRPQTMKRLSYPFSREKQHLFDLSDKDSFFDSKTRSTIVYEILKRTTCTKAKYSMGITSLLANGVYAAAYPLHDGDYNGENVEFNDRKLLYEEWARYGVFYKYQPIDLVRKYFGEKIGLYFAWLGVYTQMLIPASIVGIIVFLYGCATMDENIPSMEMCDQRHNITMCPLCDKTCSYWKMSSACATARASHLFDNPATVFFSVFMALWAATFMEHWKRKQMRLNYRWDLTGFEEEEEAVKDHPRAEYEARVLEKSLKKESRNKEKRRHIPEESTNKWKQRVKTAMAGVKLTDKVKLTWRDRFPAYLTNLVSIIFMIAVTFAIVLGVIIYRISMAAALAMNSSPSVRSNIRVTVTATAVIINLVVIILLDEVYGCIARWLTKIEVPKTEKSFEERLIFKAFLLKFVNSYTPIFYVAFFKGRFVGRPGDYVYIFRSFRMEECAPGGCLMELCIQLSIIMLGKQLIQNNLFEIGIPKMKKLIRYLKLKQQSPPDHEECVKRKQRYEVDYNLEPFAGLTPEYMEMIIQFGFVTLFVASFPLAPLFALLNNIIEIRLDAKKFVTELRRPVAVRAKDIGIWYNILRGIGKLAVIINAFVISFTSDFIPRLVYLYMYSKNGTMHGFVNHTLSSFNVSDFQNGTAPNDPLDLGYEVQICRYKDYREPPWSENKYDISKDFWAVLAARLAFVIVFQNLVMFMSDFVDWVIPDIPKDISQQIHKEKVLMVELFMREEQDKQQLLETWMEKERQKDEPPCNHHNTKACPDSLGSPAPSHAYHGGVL
Procedure, shortened: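 FRT cells coexpressing YFP and TMEM16A, tested with 10 μM test compound. Run like the YFP iodide-influx plate reader assay; iodide influx rate computed from fluorescence.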

[5] = tested on: calcium-activated chloride channels in HT-29 cells; experiment: Non-TMEM16A CaCC activity in HT-29 cells expressing YFP; assay type: cell-based; details: 10 μM
Procedure, shortened: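 HT-29 cells expressing YFP used for non-TMEM16A calcium-activated chloride channel activity, with test compound at 10 μM. Iodide influx rate computed from YFP fluorescence.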

cellular cAMP level = experiment: Cellular cAMP in FRT cells; assay type: cell-based, rat; details: 10 μM, 10 min, without or with 90 nM forskolin
cytoplasmic calcium = experiment: Cytoplasmic calcium by Fluo-4 fluorescence in FRT cells; assay type: cell-based, rat; details: 10 μM, 5 min pretreatment, 100 μM ATP
mice = details: cited from earlier work

T1 sequence (P13569 whole entry): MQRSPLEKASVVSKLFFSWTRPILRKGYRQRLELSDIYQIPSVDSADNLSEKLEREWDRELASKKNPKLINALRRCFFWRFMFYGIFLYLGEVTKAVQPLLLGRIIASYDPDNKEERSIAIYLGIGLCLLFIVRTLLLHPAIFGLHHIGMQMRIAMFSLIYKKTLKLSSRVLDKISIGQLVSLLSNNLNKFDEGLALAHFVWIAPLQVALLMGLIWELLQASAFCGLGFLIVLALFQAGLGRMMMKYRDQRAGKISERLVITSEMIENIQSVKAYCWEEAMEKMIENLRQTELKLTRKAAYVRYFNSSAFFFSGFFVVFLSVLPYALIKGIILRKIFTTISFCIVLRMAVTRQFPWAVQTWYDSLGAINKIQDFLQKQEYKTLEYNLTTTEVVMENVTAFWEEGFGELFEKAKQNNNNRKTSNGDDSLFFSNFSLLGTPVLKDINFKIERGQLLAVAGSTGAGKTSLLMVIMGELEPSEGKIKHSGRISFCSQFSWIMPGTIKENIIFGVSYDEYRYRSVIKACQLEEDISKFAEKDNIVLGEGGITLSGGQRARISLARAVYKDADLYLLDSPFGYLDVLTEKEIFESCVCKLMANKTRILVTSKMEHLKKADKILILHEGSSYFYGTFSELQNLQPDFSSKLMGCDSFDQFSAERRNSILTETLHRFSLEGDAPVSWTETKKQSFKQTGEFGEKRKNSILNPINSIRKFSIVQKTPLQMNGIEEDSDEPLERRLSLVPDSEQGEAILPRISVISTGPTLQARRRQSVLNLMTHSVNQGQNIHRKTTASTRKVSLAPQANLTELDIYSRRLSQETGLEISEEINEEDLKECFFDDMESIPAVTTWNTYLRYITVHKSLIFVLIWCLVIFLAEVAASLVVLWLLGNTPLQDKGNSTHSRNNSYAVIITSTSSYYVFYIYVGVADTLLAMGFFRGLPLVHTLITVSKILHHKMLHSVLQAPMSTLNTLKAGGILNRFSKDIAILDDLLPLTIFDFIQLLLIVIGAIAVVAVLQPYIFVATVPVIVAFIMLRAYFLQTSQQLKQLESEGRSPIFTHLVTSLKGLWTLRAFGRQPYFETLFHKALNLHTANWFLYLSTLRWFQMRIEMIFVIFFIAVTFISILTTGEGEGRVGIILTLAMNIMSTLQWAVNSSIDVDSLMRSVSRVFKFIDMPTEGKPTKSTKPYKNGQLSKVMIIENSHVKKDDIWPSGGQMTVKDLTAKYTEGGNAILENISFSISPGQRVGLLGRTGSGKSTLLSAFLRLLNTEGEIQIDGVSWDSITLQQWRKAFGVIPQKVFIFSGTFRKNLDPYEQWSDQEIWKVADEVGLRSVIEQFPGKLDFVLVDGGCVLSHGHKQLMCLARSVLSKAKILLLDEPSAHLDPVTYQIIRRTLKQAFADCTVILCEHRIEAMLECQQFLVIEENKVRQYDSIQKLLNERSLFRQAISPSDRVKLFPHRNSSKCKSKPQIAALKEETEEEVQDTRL

Row | Structure (SMILES) | CFTR activation activity (in words) (human wild-type CFTR [1]) | further results
1 | COC(=O)c1ccc([N+](=O)[O-])c(-c2nc3ccccc3n(Cc3ccccc3)c2=O)c1 [1a, Methyl 3-(4-Benzyl-3-oxo-3,4-dihydroquinoxalin-2-yl)-4-nitrobenzoate] | very low activity | –
2 | O=C(O)c1ccc([N+](=O)[O-])c(-c2nc3ccccc3n(Cc3ccccc3)c2=O)c1 [1b, 3-(4-Benzyl-3-oxo-3,4-dihydroquinoxalin-2-yl)-4-nitrobenzoic Acid] | very low activity | –
3 | O=c1c(-c2cccc([N+](=O)[O-])c2)nc2ccccc2n1Cc1ccccc1 [1c, 1-Benzyl-3-(3-nitrophenyl)quinoxalin-2(1H)-one] | – | Potency in nonpermeabilized versus permeabilized CFTR-expressing FRT cells (human wild-type CFTR [2]): similar; Increase in potency compared to 4 (human wild-type CFTR [1]; CFTR activation potency relative to 4): ~10 fold; Compound metabolized [3]: < 40%; Stool weight, pellet number and hydration [4]: fully normalized; Inhibition or activation of TMEM16A (TMEM16A): neither inhibited nor activated; Inhibition or activation of calcium-activated chloride channels [5]: neither inhibited nor activated; Effect on cellular cAMP level (cellular cAMP level): did not affect; Effect on cytoplasmic calcium and ATP-stimulated calcium elevation (cytoplasmic calcium): nor did it elevate cytoplasmic calcium or inhibit the ATP-stimulated elevation in cytoplasmic calcium
4 | O=c1c(-c2ccccc2[N+](=O)[O-])nc2ccccc2n1Cc1ccccc1 [1d, 1-Benzyl-3-(2-nitrophenyl)quinoxalin-2(1H)-one] | reduced activity | –
5 | O=c1c(-c2ccc([N+](=O)[O-])cc2)nc2ccccc2n1Cc1ccccc1 [1e, 1-Benzyl-3-(4-nitrophenyl)quinoxalin-2(1H)-one] | reduced activity | –
6 | O=c1c(-c2ccc(C(F)(F)F)cc2)nc2ccccc2n1Cc1ccccc1 [1f, 1-Benzyl-3-(4-(trifluoromethyl)phenyl)quinoxalin-2(1H)-one] | low activity | –
7 | O=c1c(-c2cccc(Br)c2)nc2ccccc2n1Cc1ccccc1 [1g, 1-Benzyl-3-(3-bromophenyl)quinoxalin-2(1H)-one] | low activity | –
8 | O=c1c(-c2ccccc2)nc2ccccc2n1Cc1ccccc1 [1h, 1-Benzyl-3-phenylquinoxalin-2(1H)-one] | significantly lower activity | –
9 | O=c1c(-c2ccc(F)c([N+](=O)[O-])c2)nc2ccccc2n1Cc1ccccc1 [1i, 1-Benzyl-3-(4-fluoro-3-nitrophenyl)quinoxalin-2(1H)-one] | reduced activity | –
10 | COC(=O)c1ccc(N)c(-c2nc3ccccc3n(Cc3ccccc3)c2=O)c1 [1j, Methyl 4-Amino-3-(4-benzyl-3-oxo-3,4-dihydroquinoxalin-2-yl)-benzoate] | moderately potent | –
11 | Nc1ccc(C(=O)O)cc1-c1nc2ccccc2n(Cc2ccccc2)c1=O [1k, 4-Amino-3-(4-benzyl-3-oxo-3,4-dihydroquinoxalin-2-yl)benzoic Acid] | inactive | –
12 | N#Cc1cccc(-c2nc3ccccc3n(Cc3ccccc3)c2=O)c1 [1l, 3-(4-Benzyl-3-oxo-3,4-dihydroquinoxalin-2-yl)benzonitrile] | greatly reduced activity | –
13 | O=c1c(-c2ccc3nonc3c2)nc2ccccc2n1Cc1ccccc1 [1m, 3-(Benzo[c][1,2,5]oxadiazol-5-yl)-1-benzylquinoxalin-2(1H)-one] | comparable potency to the nitro analog | –
14 | O=c1c(-c2cccc([N+](=O)[O-])c2)nc2cc(Br)ccc2n1Cc1ccccc1 [2f, 1-Benzyl-6-bromo-3-(3-nitrophenyl)quinoxalin-2(1H)-one] | good activity; also recorded: underperforms by nearly an order of magnitude compared to unsubstituted 1c | –
15 | Nc1ccc([N+](=O)[O-])cc1-c1nc2ccccc2n(Cc2ccccc2)c1=O [compound 4] | – | Off-target actions or toxicity (mice; chronic administration in mice): no apparent off-target actions or toxicity; Metabolism (mice): rapid metabolism; Oral bioavailability (mice; mice): minimal oral bioavailability

The next lines start with results.

Row | CFTR activation activity (in words) (human wild-type CFTR [1]) | Structure (SMILES) | further results
16 | good activity | O=c1c(-c2cccc([N+](=O)[O-])c2)nc2cc(Cl)ccc2n1Cc1ccccc1 [2b, 1-Benzyl-6-chloro-3-(3-nitrophenyl)quinoxalin-2(1H)-one] | –
17 | reduced activity | O=c1c(-c2cccc([N+](=O)[O-])c2)nc2cc(Cl)c(Cl)cc2n1Cc1ccccc1 [2d, 1-Benzyl-6,7-dichloro-3-(3-nitrophenyl)quinoxalin-2(1H)-one] | –
18 | reduced activity | O=c1c(-c2cccc([N+](=O)[O-])c2)nc2cc(F)c(F)cc2n1Cc1ccccc1 [2g, 1-Benzyl-6,7-difluoro-3-(3-nitrophenyl)quinoxalin-2(1H)-one] | –
19 | reduced activity | Cc1cc2nc(-c3cccc([N+](=O)[O-])c3)c(=O)n(Cc3ccccc3)c2cc1C [2i, 1-Benzyl-6,7-dimethyl-3-(3-nitrophenyl)quinoxalin-2(1H)-one] | –
20 | significantly reduced activity | O=c1c(-c2cccc([N+](=O)[O-])c2)nc2ccccc2n1Cc1cccc2ccccc12 [3f, 1-(Naphthalen-1-ylmethyl)-3-(3-nitrophenyl)quinoxalin-2(1H)-one] | –
21 | significantly reduced activity | O=c1c(-c2cccc([N+](=O)[O-])c2)nc2ccccc2n1Cc1ccc2ccccc2c1 [3g, 1-(Naphthalen-2-ylmethyl)-3-(3-nitrophenyl)quinoxalin-2(1H)-one] | –
22 | comparable activity | O=c1c(-c2cccc([N+](=O)[O-])c2)nc2ccccc2n1Cc1ccccn1 [3h, 3-(3-Nitrophenyl)-1-(pyridin-2-ylmethyl)quinoxalin-2(1H)-one] | –
23 | comparable activity | O=c1c(-c2cccc([N+](=O)[O-])c2)nc2ccccc2n1Cc1ccco1 [3i, 1-(Furan-2-ylmethyl)-3-(3-nitrophenyl)quinoxalin-2(1H)-one] | –
24 | comparable activity | O=c1c(-c2cccc([N+](=O)[O-])c2)nc2ccccc2n1Cc1cccs1 [3j, 3-(3-Nitrophenyl)-1-(thiophen-2-ylmethyl)quinoxalin-2(1H)-one] | –
